# In ChEMBL document CHEMBL1132569:
# Assays:
# [1] = target: T1, Muscarinic acetylcholine receptor M4 (Homo sapiens) (UniProt P08173); assay: Binding affinity at the NMS liganded human muscarinic acetylcholine receptor M4 was estimated as log affinity (log1/M)
# T1 sequence (whole entry): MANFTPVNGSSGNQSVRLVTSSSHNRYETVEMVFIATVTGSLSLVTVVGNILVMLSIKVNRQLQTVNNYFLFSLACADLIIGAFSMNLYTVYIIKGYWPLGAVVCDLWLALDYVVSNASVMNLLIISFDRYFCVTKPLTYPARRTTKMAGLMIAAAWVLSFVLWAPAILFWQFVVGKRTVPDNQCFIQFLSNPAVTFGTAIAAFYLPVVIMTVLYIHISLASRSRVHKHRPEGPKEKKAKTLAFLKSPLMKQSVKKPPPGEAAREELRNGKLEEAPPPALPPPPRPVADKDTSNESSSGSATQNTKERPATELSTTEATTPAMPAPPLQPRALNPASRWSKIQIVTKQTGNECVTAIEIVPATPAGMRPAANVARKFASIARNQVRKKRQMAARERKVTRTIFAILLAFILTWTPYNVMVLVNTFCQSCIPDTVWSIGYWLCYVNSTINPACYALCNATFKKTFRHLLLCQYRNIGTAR
# In short: (§1)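 Equilibrium runs were ≥2 h with 2 × 10⁻⁴ M GTP and 0.1–0.7 nM ³H-NMS. Nonspecific binding was defined with 10⁻⁶ M QNB, and bound ligand was filtered and counted. Log affinities came from semiquantitative plus off-rate, quantitative equilibrium, or nonequilibrium assays, fitted by nonlinear least squares to the allosteric ternary complex model.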
# [2] = target: T1, Muscarinic acetylcholine receptor M4 (Homo sapiens); assay: Binding affinity at the unliganded human muscarinic acetylcholine receptor M4 was estimated as log affinity (log1/M); in short: as §1
# [3] = target: T1, Muscarinic acetylcholine receptor M4 (Homo sapiens); assay: Cooperativity with NMS at human muscarinic acetylcholine receptor M4
# In short: (§2)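 Equilibrium ³H-NMS binding in CHO membranes expressing human m1–m5 receptors was measured with and without ACh, alone and with three agent concentrations. Data were converted to affinity ratios, meaning apparent primary-ligand affinity with agent divided by affinity without it.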
# [4] = target: T1, Muscarinic acetylcholine receptor M4 (Homo sapiens); assay: Cooperativity with acetylcholine at human muscarinic acetylcholine receptor M4; in short: as §2
# [5] = target: Muscarinic acetylcholine receptor M3 (Homo sapiens) (UniProt P20309); assay: Cooperativity with NMS at human muscarinic acetylcholine receptor M3; in short: as §2
# [6] = target: Muscarinic acetylcholine receptor M3 (Homo sapiens) (UniProt P20309); assay: Cooperativity with acetylcholine at human muscarinic acetylcholine receptor M3; in short: as §2
# [7] = target: Muscarinic acetylcholine receptor M3 (Homo sapiens) (UniProt P20309); assay: Binding affinity at the NMS liganded human muscarinic acetylcholine receptor M3 was estimated as log affinity (log1/M); in short: as §1
# [8] = target: Muscarinic acetylcholine receptor M3 (Homo sapiens) (UniProt P20309); assay: Binding affinity at the unliganded human muscarinic acetylcholine receptor M3 was estimated as log affinity (log1/M); in short: as §1
# [9] = target: T2, Muscarinic acetylcholine receptor M5 (Homo sapiens) (UniProt P08912); assay: Binding affinity at the NMS liganded human muscarinic acetylcholine receptor M5 was estimated as log affinity (log1/M); in short: as §1
# T2 sequence (whole entry): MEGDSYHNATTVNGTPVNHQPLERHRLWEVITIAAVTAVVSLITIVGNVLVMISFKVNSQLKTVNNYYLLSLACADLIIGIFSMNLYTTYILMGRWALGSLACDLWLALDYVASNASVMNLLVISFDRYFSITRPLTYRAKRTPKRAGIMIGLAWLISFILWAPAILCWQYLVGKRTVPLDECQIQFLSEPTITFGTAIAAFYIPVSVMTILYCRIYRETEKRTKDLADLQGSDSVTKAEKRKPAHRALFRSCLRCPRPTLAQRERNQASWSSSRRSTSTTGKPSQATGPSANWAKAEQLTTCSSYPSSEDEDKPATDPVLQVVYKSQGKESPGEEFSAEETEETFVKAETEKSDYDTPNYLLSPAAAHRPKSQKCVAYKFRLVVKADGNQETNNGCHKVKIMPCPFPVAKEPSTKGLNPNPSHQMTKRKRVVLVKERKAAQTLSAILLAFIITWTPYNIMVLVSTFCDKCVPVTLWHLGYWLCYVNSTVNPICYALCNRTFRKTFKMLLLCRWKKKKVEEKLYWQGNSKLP
# [10] = target: T2, Muscarinic acetylcholine receptor M5 (Homo sapiens); assay: Binding affinity at the unliganded Muscarinic acetylcholine receptor M5 was estimated as log affinity (log1/M); in short: as §1
# [11] = target: T2, Muscarinic acetylcholine receptor M5 (Homo sapiens); assay: Cooperativity with NMS at Muscarinic acetylcholine receptor M5; in short: as §2
# [12] = target: T2, Muscarinic acetylcholine receptor M5 (Homo sapiens); assay: Cooperativity with acetylcholine at Muscarinic acetylcholine receptor M5; in short: as §2
# [13] = target: T3, Muscarinic acetylcholine receptor M2 (Homo sapiens) (UniProt P08172); assay: Binding affinity at the NMS liganded human muscarinic acetylcholine receptor M2 was estimated as log affinity (log1/M); in short: as §1
# T3 sequence (whole entry): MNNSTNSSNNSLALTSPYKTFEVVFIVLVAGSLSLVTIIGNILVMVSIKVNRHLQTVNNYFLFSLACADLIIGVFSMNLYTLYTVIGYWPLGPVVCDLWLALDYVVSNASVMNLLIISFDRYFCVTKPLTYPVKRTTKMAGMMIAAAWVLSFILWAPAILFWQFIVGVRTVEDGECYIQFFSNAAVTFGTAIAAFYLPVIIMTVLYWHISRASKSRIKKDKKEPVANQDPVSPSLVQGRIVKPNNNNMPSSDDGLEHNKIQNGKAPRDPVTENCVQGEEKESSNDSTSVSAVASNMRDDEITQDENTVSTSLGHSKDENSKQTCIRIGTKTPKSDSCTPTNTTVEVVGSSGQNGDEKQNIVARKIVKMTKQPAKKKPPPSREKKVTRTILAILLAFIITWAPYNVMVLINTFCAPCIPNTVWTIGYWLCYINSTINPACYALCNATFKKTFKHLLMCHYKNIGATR
# [14] = target: T3, Muscarinic acetylcholine receptor M2 (Homo sapiens); assay: Binding affinity at the unliganded human muscarinic acetylcholine receptor M2 was estimated as log affinity (log1/M); in short: as §1
# [15] = target: T3, Muscarinic acetylcholine receptor M2 (Homo sapiens); assay: Cooperativity with NMS at human muscarinic acetylcholine receptor M2; in short: as §2
# [16] = target: T3, Muscarinic acetylcholine receptor M2 (Homo sapiens); assay: Cooperativity with acetylcholine at human muscarinic acetylcholine receptor M2; in short: as §2
# [17] = target: T4, Muscarinic acetylcholine receptor M1 (Homo sapiens) (UniProt P11229); assay: Binding affinity at the NMS liganded human muscarinic acetylcholine receptor M1 was estimated as log affinity (log1/M); in short: as §1
# T4 sequence (whole entry): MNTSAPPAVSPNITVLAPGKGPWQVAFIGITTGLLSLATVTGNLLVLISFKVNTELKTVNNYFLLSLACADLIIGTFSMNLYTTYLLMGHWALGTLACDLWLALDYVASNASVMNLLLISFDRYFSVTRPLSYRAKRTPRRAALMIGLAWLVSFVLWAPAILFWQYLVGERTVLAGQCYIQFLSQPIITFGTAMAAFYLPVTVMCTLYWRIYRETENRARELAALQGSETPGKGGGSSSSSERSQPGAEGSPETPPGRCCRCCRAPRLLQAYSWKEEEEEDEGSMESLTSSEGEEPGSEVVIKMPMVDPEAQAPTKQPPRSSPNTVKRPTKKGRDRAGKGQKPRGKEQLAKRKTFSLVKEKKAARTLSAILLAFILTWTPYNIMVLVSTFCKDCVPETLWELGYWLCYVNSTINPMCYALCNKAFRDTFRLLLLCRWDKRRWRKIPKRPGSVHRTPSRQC
# [18] = target: T4, Muscarinic acetylcholine receptor M1 (Homo sapiens); assay: Binding affinity at the unliganded human muscarinic acetylcholine receptor M1 was estimated as log affinity (log1/M); in short: as §1
# [19] = target: T4, Muscarinic acetylcholine receptor M1 (Homo sapiens); assay: Cooperativity with NMS at human muscarinic acetylcholine receptor M1; in short: as §2
# [20] = target: T4, Muscarinic acetylcholine receptor M1 (Homo sapiens); assay: Cooperativity with acetylcholine at human muscarinic acetylcholine receptor M1; in short: as §2
# Chain of Muscarinic acetylcholine receptor M3 (Homo sapiens) (P20309 whole entry, looked up): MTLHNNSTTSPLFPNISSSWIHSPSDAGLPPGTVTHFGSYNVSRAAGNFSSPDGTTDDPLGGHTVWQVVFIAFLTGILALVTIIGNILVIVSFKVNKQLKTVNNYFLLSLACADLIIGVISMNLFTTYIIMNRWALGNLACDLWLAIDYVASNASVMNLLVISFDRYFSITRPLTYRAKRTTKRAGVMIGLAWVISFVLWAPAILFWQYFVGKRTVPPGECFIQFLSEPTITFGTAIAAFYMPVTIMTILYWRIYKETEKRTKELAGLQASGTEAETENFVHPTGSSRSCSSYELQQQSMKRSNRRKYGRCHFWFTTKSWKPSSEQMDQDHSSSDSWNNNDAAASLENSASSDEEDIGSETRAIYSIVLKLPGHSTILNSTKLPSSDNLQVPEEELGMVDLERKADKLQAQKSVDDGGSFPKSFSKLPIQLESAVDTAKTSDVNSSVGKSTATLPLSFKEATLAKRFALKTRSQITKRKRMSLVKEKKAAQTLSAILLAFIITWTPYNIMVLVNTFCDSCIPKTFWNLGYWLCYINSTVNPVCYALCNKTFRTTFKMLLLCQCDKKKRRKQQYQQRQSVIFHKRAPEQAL
SMILES,Affinity [1],Affinity [2],Cooperativity [3],Cooperativity [4],Cooperativity [5],Cooperativity [6],Affinity [7],Affinity [8],Affinity [9],Affinity [10],Cooperativity [11],Cooperativity [12],Affinity [13],Affinity [14],Cooperativity [15],Cooperativity [16],Affinity [17],Affinity [18],Cooperativity [19],Cooperativity [20]
COc1cc2c(cc1OC)[C@@]13CC[N+]4(N)CC5=CCO[C@H]6CC(=O)N2[C@H]1[C@H]6[C@H]5C[C@@H]34 (stereo not given in full),4.2,< 4,2,0.8,1.19,> 2,3.9,3.8,3.3,3.6,0.8,0.8,4.2,< 4,2,0.8,3.8,3.8,1.19,0.8
COc1cc2c(cc1OC)[C@@]13CC[N+]4([O-])CC5=CCO[C@H]6CC(=O)N2[C@H]1[C@H]6[C@H]5C[C@@H]34 (stereo not given in full),3.7,3.7,1.19,2,1.19,> 2,2.8,2.8,2.7,2.5,2,0.8,3.3,2.7,> 2,0.8,3.6,3.4,2,1.19
COc1cc2c(cc1OC)[C@@]13CC[N+]4(Cc5ccccc5)CC5=CCO[C@H]6CC(=O)N2[C@H]1[C@H]6[C@H]5C[C@@H]34 (stereo not given in full),4.5,4.5,1.19,0.8,0.8,2,3.8,> 4,3.7,3.7,1.19,0.8,4.8,4.6,> 2,0.8,4.4,< 4.6,0.8,0.8
